# Screens (PubChem BioAssay)
# miR122 inh = inhibitors of miR-122 in Huh7 cells; Huh7 miR-122 Renilla luciferase sensor, 48 h; neutral wells = 0, positive control = 100; activation (reporter increase), % at 12.5 µM; 0.3% of 340,000 active;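 active = mean replicate activation score at least 90 and every replicate individually at or above 90; inconclusive = only one of the two criteria met; inactive = neither criterion met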;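 note: higher luciferase means less miR-122 activity so hits act as miR-122 inhibitors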
# INS-1E GSIS act = primary screen for activators of insulin secretion dependent on glucose, INS-1E cells, GLuc reporter luminescence; AID 743287; INS-1E GLuc reporter insulin secretion, 2-3 h; activation, % at 16.6 µM; 0.61% of 370,000 active;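 active = lowest replicate activation of at least 40%, so every replicate reaches that level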
# DENV2 CPE rescue = DENV2-induced cell death inhibition | DENV2-infected cells, cytopathic effect rescue, plate reader | CPE inhibition, % at 9.99 µM | 1.7% of 350,000 active | AID 651640; in the data active = CPE inhibition above about 20%, passing the limit was not always enough; inconclusive = no clear call, values can overlap the other calls; tested in BHK-21 cells
# F508del corr = correctors of CFTR F508del function in bronchial epithelial cells; CFBE cells, YFP halide quenching; stimulated with forskolin plus potentiator P3; % fluorescence drop versus neutral controls; activity (quench increase), % at 7.58 µM; 0.36% of 350,000 active; AID 720511;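 active = mean added fluorescence quench of at least 8% versus neutral control, with both replicates also reaching 8%; inconclusive = only one of the mean or replicate conditions met; inactive = mean below 8% and not both replicates reaching 8%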;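 note: cells transiently co-express mutant CFTR-F508del with the halide-sensitive YFP; corrector assay measuring rescue of mutant channel to the surface after 24 h compound exposure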
# ERAP1 inh = blocks human ERAP1 aminopeptidase activity; recombinant ERAP1, Leu-AMC fluorescence, 60 min; inhibition, % at 10.7 µM; 0.15% of 340,000 active;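 active = mean replicate inhibition of at least 30%, or all replicates individually reaching that 30% level; inactive = mean below 30% and not every replicate reaching it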
# E-sel inducer = E-selectin induction on HUVECs; P16581; HUVEC E-selectin immunofluorescence imaging; normalized: neutral wells 0, TNF-alpha wells 100; activation, % at 7.58 µM; 0.37% of 260,000 active; AID 686992;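 active = mean E-selectin-positive cell signal at least 10% of the positive control, reached in at least 60% of replicates, without over 20% cell loss; inconclusive = no rule given, readout overlaps actives, possibly toxicity-flagged; inactive = the rest, including those meeting only one limit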
# Target sequence (P16581 whole entry, looked up): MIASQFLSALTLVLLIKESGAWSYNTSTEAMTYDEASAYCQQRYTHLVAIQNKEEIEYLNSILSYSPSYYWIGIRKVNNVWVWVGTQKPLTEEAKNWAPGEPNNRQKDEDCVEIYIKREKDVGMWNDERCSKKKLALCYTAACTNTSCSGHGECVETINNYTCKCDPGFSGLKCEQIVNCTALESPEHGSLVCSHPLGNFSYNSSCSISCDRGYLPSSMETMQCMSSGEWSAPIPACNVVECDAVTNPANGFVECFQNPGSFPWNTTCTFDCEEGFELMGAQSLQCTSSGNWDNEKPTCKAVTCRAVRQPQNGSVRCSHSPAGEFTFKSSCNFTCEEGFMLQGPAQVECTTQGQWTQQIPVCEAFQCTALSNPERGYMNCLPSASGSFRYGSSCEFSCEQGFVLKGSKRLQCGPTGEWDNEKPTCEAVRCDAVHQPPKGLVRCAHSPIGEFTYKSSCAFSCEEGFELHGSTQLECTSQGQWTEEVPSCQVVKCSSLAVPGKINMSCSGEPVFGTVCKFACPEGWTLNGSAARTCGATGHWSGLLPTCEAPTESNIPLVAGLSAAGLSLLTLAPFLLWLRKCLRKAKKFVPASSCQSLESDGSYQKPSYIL
#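 Assay system: HUVEC, human umbilical vein endothelial cells / Amount: 3,000 HUVEC/well / Controls: TNF-alpha positive control, DMSO neutral control / Compound dosing: single concentration / Medium: EGM-2 over gelatin coat / Evaluation: percent E-selectin-positive cells / Signal: immunofluorescence imaging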
# Hits are given with their value; . = inactive; ? = inconclusive; / = no result given; [ ] = dose if it differs, or a comment. Rows were chosen to be rich in hits. Some 2.6% of all compounds tested hit in one or more screens of this group.
SMILES,miR122 inh,INS-1E GSIS act,DENV2 CPE rescue,F508del corr,ERAP1 inh,E-sel inducer
COc1ccc(S(=O)(=O)N[C@H]2CC[C@@H](CCn3cc(C(C)C)nn3)O[C@H]2CO)cc1,.,.,.,.,.,.
CNC(=O)C[C@@H]1CC[C@H]2[C@@H](COC[C@H](O)CN2C(=O)Nc2cccc(OC)c2)O1,.,.,58,.,.,.
C[C@@H]1CN([C@H](C)CO)C(=O)c2cc(NC(=O)c3ccncc3)ccc2O[C@H]1CN(C)Cc1ccncc1,.,.,.,.,.,.
COc1ccccc1C#Cc1ccc2c(c1)[C@@H]1[C@@H](CCN1S(=O)(=O)c1cccc(C)c1)[C@H](CO)N2,/,.,.,.,.,.
COc1ccc(-c2ccc3c(c2)[C@@H]2[C@@H](CCN2Cc2ccccc2F)[C@H](CO)N3)cc1,/,.,23,.,.,.
O=C(C[C@@H]1C=C[C@H](NC(=O)c2ccncc2)[C@@H](CO)O1)Nc1ccc(-c2ccccc2)cc1,/,.,.,.,.,.
Cc1cccc(S(=O)(=O)c2c(N)n(Cc3ccco3)c3nc4ccccc4nc23)c1,.,/,/,/,/,/
C[C@H](CO)N1C[C@H](C)[C@H](CN(C)C(=O)Nc2ccc(C(F)(F)F)cc2)OCCCC[C@H](C)Oc2ccc(NC(=O)Nc3ccc(C(F)(F)F)cc3)cc2C1=O,.,.,.,.,/,.
c1ccc(-n2nnnc2-c2cccc3ccccc23)cc1,116,.,.,.,.,.
O=S(=O)(Cc1ccccc1)N1CCCCN2[C@H](CO)[C@@H](c3ccc(-c4ccccc4)cc3)[C@@H]2C1,.,.,.,.,.,.
COc1cc(/C=C2\SC(=Nc3ccc(Cl)c(C(=O)O)c3)NC2=O)c(Br)c(Br)c1O,.,.,.,29.0,.,/
COC(=O)c1ccc(=O)c2nc3/c(=C/O)c(O)cc(=O)c3[nH]c12,.,/,42,.,.,/
Cc1ccc(Cl)cc1N1CCN(C(=O)c2cn(C)c(=O)c3c2c2ccccc2n3C)CC1,.,.,.,10,.,/
CCCCC[C@@H]1C=C(C(=O)O)[C@H](c2ccc3c(c2)OCO3)N1S(=O)(=O)c1ccc(C)cc1,.,/,31,.,.,/
COc1ccc(-c2nc(NC(=O)Cn3c(=O)oc4ccccc43)sc2C)cc1,/,.,.,.,.,39
Cc1noc(C)c1S(=O)(=O)Nc1ccc2c(c1)C(=O)N([C@H](C)CO)C[C@H](C)[C@H](CN(C)C(=O)C1CCCCC1)OCCCC[C@@H](C)O2,.,.,47,.,.,.
C/C(=N/NC(=O)CCC(=O)Nc1cccc(Cl)c1)c1ccc(C)cc1,/,.,28,.,.,/
COc1ccc2c3c([nH]c2c1)[C@@H](CO)N(C(=O)Nc1ccc(F)cc1)CC31CCN(C(=O)Nc2ccc3c(c2)OCO3)CC1,/,.,.,.,.,.
COc1cc2c(cc1OC)C(C)N(C(=O)Nc1ccc(F)cc1)CC2 (stereo not drawn),.,.,.,.,.,.
Cc1ccc(S(=O)(=O)N(C)C[C@H]2OCCCC[C@@H](C)Oc3ccc(NS(C)(=O)=O)cc3C(=O)N([C@@H](C)CO)C[C@H]2C)cc1,.,.,.,.,.,.
CC(C)(C)NC(=S)N1CCC(C(=O)c2ccc(Cl)cc2)CC1,.,/,21,/,.,/
C[C@@H]1CN([C@H](C)CO)C(=O)Cc2cc(NC(=O)C3CC3)ccc2O[C@H]1CN(C)Cc1ccccc1,.,.,.,.,.,.
O=C(C[C@H]1CC[C@@H]2[C@H](COC[C@@H](O)CN2C(=O)c2ccccc2)O1)Nc1ccccc1,.,.,.,.,.,.
C[C@@H]1CCCCO[C@H](CN(C)S(C)(=O)=O)[C@@H](C)CN([C@H](C)CO)C(=O)c2cc(NC(=O)Nc3cccc4ccccc34)ccc2O1,.,.,.,.,.,.
